APP 5'UTR act: activates APP 5'UTR luciferase reporter; SH-SY5Y APP 5'UTR luciferase reporter, luminescence; zero percent = DMSO vehicle wells; activation, % at 2 µM; hit rate 1% among 190,000; AID 1276;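 active = activation above a set limit, based on mean plus 3 SD of controls, cut at about 140% in these data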
AHR act: activates the human aryl hydrocarbon receptor | P35869 | AHR-responsive luciferase reporter cells, luminescence | activation, % at 5 µM | hit rate 2.5% among 320,000; in the data active = activation above about 47%
Mdm2 ligase inh: Mdm2 E3 ligase (human) inhibition; cell-based MDM2 ubiquitination luciferase reporter, 2 h; 0 = plate control, 100 = twice control, blank-subtracted; hit rate 0.11% among 210,000; Q00987; signal enhancement, % at 5 µM; AID 1230;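 active = signal enhancement of 30% or more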;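 also: luminescence tracks abundance of the self-degrading MDM2-luciferase fusion protein; higher signal means inhibition of MDM2 E3 ligase activity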
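Assay system: stable mammalian line carrying autodegrading MDM2–luciferase fusion reporter; amount: 2000 cells seeded into each well; buffer or medium: DMEM; benchmarks: plate control and blank wells; signal: luciferase luminescence; timing: 2 h compound exposure at 37 °C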
NF-kB expr up: raises NF-kB expression in human neuronal cells; NF-kB reporter expression; active compounds read high; fold change at 12.5 µM; hit rate 1.6% among 190,000; AID 1239; in the data active = fold change above about 3.3
STAT1 act: increases IFN-gamma driven STAT1 reporter signal | NIH 3T3 STAT1-luciferase reporter, luminescence; 100% = IFN-gamma alone, no compound | activation (% of control), % at 5.5 µM | hit rate 2.6% among 200,000;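 active = activation above the screen-wide mean activation plus 3 SD, cut at about 130% in these data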
PERK inh: inhibitors of human PERK kinase; inhibition, % at 5.6 µM; hit rate 0.17% among 220,000; AID 1416; CHO PERK-DD fusion, SEAP luminescence translation reporter;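 active = inhibition above the mean inhibition of all tested compounds plus 3 SD, set separately per screening campaign, cut at about 2.9% in these data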;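 also: PERK kinase domain activated by AP20187 dimerizer at 100 nM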
Target sequence (Q9NZJ5 whole entry, looked up, the tested form may be a part): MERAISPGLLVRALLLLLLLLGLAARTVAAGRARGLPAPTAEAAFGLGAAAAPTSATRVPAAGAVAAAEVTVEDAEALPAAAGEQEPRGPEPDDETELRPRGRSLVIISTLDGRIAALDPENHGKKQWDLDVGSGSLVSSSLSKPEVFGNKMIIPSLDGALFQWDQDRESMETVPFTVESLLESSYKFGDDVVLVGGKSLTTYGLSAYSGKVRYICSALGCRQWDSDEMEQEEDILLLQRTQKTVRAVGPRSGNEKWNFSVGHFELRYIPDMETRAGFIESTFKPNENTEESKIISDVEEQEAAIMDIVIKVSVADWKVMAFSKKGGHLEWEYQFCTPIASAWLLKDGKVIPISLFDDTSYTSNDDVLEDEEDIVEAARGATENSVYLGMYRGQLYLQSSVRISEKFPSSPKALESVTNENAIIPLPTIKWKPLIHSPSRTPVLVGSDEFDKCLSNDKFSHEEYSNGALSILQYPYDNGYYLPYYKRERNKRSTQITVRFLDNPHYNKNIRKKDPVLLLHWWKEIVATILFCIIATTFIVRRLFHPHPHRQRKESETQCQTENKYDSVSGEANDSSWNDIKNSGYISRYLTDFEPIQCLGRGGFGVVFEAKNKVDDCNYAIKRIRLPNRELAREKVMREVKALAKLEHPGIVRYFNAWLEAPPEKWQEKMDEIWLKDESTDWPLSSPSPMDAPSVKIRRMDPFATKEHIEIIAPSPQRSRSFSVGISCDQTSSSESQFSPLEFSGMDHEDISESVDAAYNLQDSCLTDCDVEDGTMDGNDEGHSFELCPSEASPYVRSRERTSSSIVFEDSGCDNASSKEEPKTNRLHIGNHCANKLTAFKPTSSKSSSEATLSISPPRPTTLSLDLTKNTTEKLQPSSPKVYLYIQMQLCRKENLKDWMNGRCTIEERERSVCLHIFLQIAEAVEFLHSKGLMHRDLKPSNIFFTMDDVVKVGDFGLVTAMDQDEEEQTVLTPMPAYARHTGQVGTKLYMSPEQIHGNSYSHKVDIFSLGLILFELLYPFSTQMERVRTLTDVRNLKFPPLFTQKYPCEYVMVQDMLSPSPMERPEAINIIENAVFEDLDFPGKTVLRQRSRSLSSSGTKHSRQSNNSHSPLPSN
Hits are given with their value; i = inactive; nt = no result shown. In the library only some 4.5% were active in any assay of this set; here they are far more common.

SMILES	APP 5'UTR act	AHR act	Mdm2 ligase inh	NF-kB expr up	STAT1 act	PERK inh
c1cc2c(cc1Nc1nc(-c3ccc4c(c3)OCO4)cs1)OCCO2	i	i	i	i	137.1	i
O=C(N/N=C/c1cn(-c2ccccc2)nc1-c1cc2ccccc2o1)c1ccncc1	187.8	68.3	i	i	143.5	i
FC(F)(F)c1cc(Cl)c2nc(-c3ccccc3)cn2c1	164	74	i	11	i	i
CCCC1C(C(=O)OCC)=C(C)NC(C)=C1C(=O)OCC	i	56.8	nt	i	i	i
CCOc1ccc(C(=O)/C=C/c2cn(CN3CCN(C)CC3)c3ccccc23)cc1	i	i	i	3.4	i	i
CCOC(=O)C1=C(COC(=O)[C@@H](NC(=O)c2cccc(C)c2)C(C)C)NC(=O)NC1C (stereo partly specified)	nt	i	nt	nt	nt	nt
COc1ccc(-c2coc3cc(OC)cc(O)c3c2=O)cc1	154.9	i	i	5.52	143.0	i
O=C(Cc1cccs1)Nc1nc2c(s1)CCCC2	i	i	i	6.1	131	i
O=C(Oc1ccc2ccccc2c1Br)N1CCCCCC1	172	i	i	i	135	i
C=CCn1c(O)c(C2=c3ccccc3=NC2=O)s/c1=N/c1nccs1	i	59.2	i	i	i	i
CCOC(=O)c1c(C)[nH]c(C)c1-c1ccccc1OC	i	i	i	i	i	i
Nc1cccc2c1C(=O)N(CCOc1ccccc1F)C2=O	nt	76.6	nt	nt	nt	nt
O=C1c2cccnc2C(Nc2ccccc2Br)N1Cc1ccco1 (stereo unspecified)	i	i	i	i	i	i
CCOC(=O)c1cc(-c2ccc(OC)cc2)n(CCC(=O)NC2CCN(Cc3ccccc3)CC2)c1C	i	i	i	i	i	i
COc1cc(C(=O)Nc2ccc(N(C)C)cc2)cc(OC)c1OC	i	i	i	i	133.2	i
O=S(=O)(c1ccccc1Cl)N1CCCC1c1nc(-c2ccc(Cl)cc2)no1 (stereo unspecified)	i	i	i	i	i	i
CCOC(=O)C1CCN(Cc2ccc(O)c3ncccc23)CC1	i	i	i	10.1	i	i
Cc1ccc2nc(-c3ccc(SCC(=O)Nc4nc(C)cs4)nc3)[nH]c2c1	149	67	i	i	146	i
O=S(=O)(/N=C(/c1ccccc1)N1CCOCC1)c1ccc(Br)cc1	nt	i	nt	nt	nt	nt
N#C/C(=C\c1ccc(OCc2ccc(C(=O)O)cc2)cc1)C(=O)N1CCOCC1	i	i	i	7.01	i	i
C(=N/n1c2ccccc2c2ccccc21)/c1ccco1	i	51.0	i	i	i	i
COc1ccc(C(=O)Nc2ccc3[nH]ncc3c2)cc1OC	nt	47.6	nt	nt	nt	nt
Cc1cc(C(=O)CCl)c(C)n1CCc1ccccc1	i	61	i	i	i	i
CCOC(=O)CC(=O)CSc1n[nH]c(=O)[nH]c1=O	nt	i	i	nt	nt	i
CCOc1ccc(CN(C)C(=O)CNC(=O)c2ccc(Br)o2)cc1OC	nt	i	nt	nt	nt	nt
SMILES	APP 5'UTR act	AHR act	Mdm2 ligase inh	NF-kB expr up	STAT1 act	PERK inh
COc1ccc(/C(C)=N/NC(=O)Cc2ccc(Cl)cc2)cc1	nt	i	nt	nt	nt	nt
CN(C)S(=O)(=O)c1cc(NC(=O)c2ccc(-n3ccnc3)c([N+](=O)[O-])c2)ccc1Cl	nt	53	nt	nt	nt	nt
CCN(CC)C(=O)Oc1ccc2ccccc2c1Br	i	i	i	i	135	i
CSc1ccccc1C(=O)Nc1ccc2c(c1)OCO2	i	54	i	i	i	i
CCSc1nc2cc(OC)c(OC)cc2c(=O)n1CC	i	i	i	i	i	i
O=C(CCc1nc(-c2ccccc2Cl)no1)NCc1ccco1	i	i	i	i	i	i
O=C(O)C(Cc1c[nH]c2ccccc12)N1C(=O)C2C3c4ccccc4C(c4ccccc43)C2C1=O (stereo unspecified)	i	i	i	i	i	i
NC(=O)c1ccc(NC(=O)COC(=O)CC23CC4CC(CC(Br)(C4)C2)C3)cc1	nt	i	nt	nt	nt	nt
COc1ccc(-c2nn(-c3ccccc3)cc2C(N)=O)cc1OC	nt	75.0	nt	nt	nt	nt
COc1ccc(CNC(=O)COc2cc(=O)n(C)c3ccccc23)cc1	i	i	i	i	i	i
CNC(=O)Cn1nc(-c2ccc(C)cc2)c2ccccc2c1=O	nt	i	nt	nt	nt	nt
O=C(NC(=S)Nc1ccc2oc(-c3ccncc3)nc2c1)c1ccccc1F	i	i	i	i	i	i
COc1cccc(C(=O)Nc2ccccc2C(=O)NCC2CCCO2)c1 (stereo unspecified)	nt	i	nt	nt	nt	nt
COC(=O)c1ccc(Cn2nnc3ccccc32)cc1	nt	i	i	nt	nt	i
CS(=O)(=O)Nc1ccccc1C(=O)Nc1ccc2c(c1)OCCO2	i	i	i	i	i	i
COc1ccc(/C=C/c2cccc[n+]2C)c(O)c1	nt	i	nt	nt	nt	nt
c1ccc(-n2ncc3c(NCc4cccs4)ncnc32)cc1	i	i	i	i	138	i
Cc1ccc(-n2nc(C(=O)O)c3ccccc3c2=O)cc1C	i	i	i	i	i	i
Cc1cccnc1NC(=S)NCCc1ccccc1	i	i	i	i	130	i
COC(=O)c1ccc(C(NC(=O)OCc2ccccc2)/C(F)=C/[C@@H](C)C(=O)NCc2ccc(OC)c(OC)c2)cc1 (stereo partly specified)	i	i	nt	i	i	i
Cc1ccc2oc(-c3cccc(NC(=S)NC(=O)/C=C/c4ccco4)c3)nc2c1	i	67	i	i	i	i
CSc1ccccc1NC(=O)C1CCN(S(C)(=O)=O)CC1	nt	i	nt	nt	nt	nt
Cc1nn(-c2ccccc2)c(N)c1N=O	nt	i	i	nt	nt	i
Cc1c(C(=O)N2CCOCC2)c(S(=O)(=O)Nc2ccccc2F)c(C)n1C	nt	i	nt	nt	nt	nt
N=c1c2c3c(sc2ncn1Nc1ccccc1)CCC3	nt	68.4	i	nt	nt	i
SMILES	APP 5'UTR act	AHR act	Mdm2 ligase inh	NF-kB expr up	STAT1 act	PERK inh
O=C(Nc1ccncc1)Nc1cccc(Cl)c1	nt	i	nt	nt	nt	nt
COc1ccc(C2c3cc(OC)c(OC)cc3CCN2C(=O)c2ccccc2Br)cc1OC (stereo unspecified)	nt	i	nt	nt	nt	nt
O=C(O)c1cccc(NC(=O)c2cn(-c3ccccc3)nc2-c2cc3ccccc3o2)c1	i	i	i	i	i	i
CC(=O)Nc1nc(-c2ccc3c(c2)CCO3)cs1	i	i	i	i	141.1	i
O=C(N/N=C/C(Cl)=C/c1ccccc1)c1ccccn1	i	i	i	4.3	i	i
O=C(/C=C/c1ccccc1)Nc1cccc(S(=O)(=O)Nc2ccccc2F)c1	i	i	i	i	i	i
CCOC(=O)N1CCC(Nc2c(N3CCN(c4cccc(C(F)(F)F)c4)CC3)c(=O)c2=O)CC1	i	i	nt	i	i	i
Cc1ccccc1-c1noc(-c2ccc(O)cc2)n1	156.5	59.1	i	7.71	140.3	i
COc1ccc(C(=O)/C=C/Nc2ccc(C)cn2)cc1OC	145	i	i	5.2	143	i
Cc1[nH]c2ccccc2c1/C=N/n1cnnc1	i	i	i	i	i	i
Cc1cc2nc(-c3ccc(SCc4ccccn4)nc3)[nH]c2cc1C	i	48	i	i	135	i

Bioassay records deposited in PubChem by several laboratories.
